Measured values reported in ChEMBL document CHEMBL1126849, “Synthesis of A-ring fluorinated derivatives of (17 alpha,20E/Z)-[125I]iodovinylestradiols: effect on receptor binding and receptor-mediated target tissue uptake” (J Med Chem, 1993).

System: Rattus norvegicus
Assay: Biodistribution in uterus/spleen, muscle, lungs of immature female rat after 12 hour administration of 3 micro Ci (111 kBq) in the absence of 60 microg estradiol
Type: ADME, organism-based
Conditions: in vivo
How it was run: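 Immature female Long Evans rats (21–24 days, 45–70 g), 3–5 per group, unanesthetized in retention cages, given 3 μCi (111 kBq) 125I-labeled steroid by lateral tail vein. Vehicle: ethanol diluted with saline containing 1% Tween-80, final ethanol 9%. +E2 group co-injected 60 μg unlabeled estradiol (1 h only). Killed under ether; tissues KCl-washed, weighed, gamma-counted. Output: %ID/g (mean, SE) and uterus to blood or nontarget (muscle, spleen, lungs) ratios.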

## C[C@]12CC[C@@H]3c4cc(F)c(O)cc4CC[C@H]3[C@@H]1CC[C@@]2(O)/C=C/I
  ID/g: 1.25%
